Test system: HL-60
Test: Cytotoxicity against human HL60 cells after 72 hrs by MTT assay
Type: functional, cell-based
Settings: HL-60, 72 h
Procedure, shortened: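 HL-60 leukemia cells kept in RPMI 1640 with 10% fetal bovine serum, L-glutamine, 100 units/mL penicillin and 100 μg/mL streptomycin. Cells at 3 × 10^4 cells/mL exposed continuously to compound for 72 h. Growth read by MTT reduction. IC50 (50% inhibition) calculated from each compound's dose–response curve.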

Structure (SMILES) | IC50 [nM]
COc1ccc(C(=O)O[C@H]2[C@H](O[C@@H]3[C@@H](OC(C)=O)[C@H](O[C@H]4C[C@H]5[C@@H]6CC=C7C[C@@H](O)CC[C@]7(C)[C@H]6CC[C@]5(C)[C@@]4(O)[C@H](C)C(=O)CCC(C)C)OC[C@@H]3O)OC[C@@H](O[C@@H]3O[C@H](CO)[C@@H](O)[C@H](O)[C@H]3O)[C@@H]2O)cc1OC | 16
COc1cc([C@@H]2c3cc4c(cc3[C@@H](O[C@@H]3O[C@@H]5CO[C@@H](C)O[C@H]5[C@H](O)[C@H]3O)[C@H]3COC(=O)[C@H]23)OCO4)cc(OC)c1O [ETOPOSIDE] | 25
CC(C)CCC(O)[C@@H](C)[C@@]1(O)[C@@H](O[C@@H]2OC[C@H](O)[C@H](O[C@@H]3OC[C@@H](O)[C@H](O)[C@H]3O)[C@H]2O)C[C@H]2[C@@H]3CC=C4C[C@@H](O)CC[C@]4(C)[C@H]3CC[C@@]21C (stereo partly drawn) | 8300

Source: ChEMBL document CHEMBL1150225, “Cytotoxic cholestane glycosides from the bulbs of Ornithogalum saundersiae” (J Nat Prod, 2001)
